Source: PubChem
The list is not random: actives were taken first. Their share in the collection is about 2.9%.
SENP8 block-1: blocks the human protease SENP8; Q96LD8; purified SENP8, Z-RLRGG-aminoluciferin cleavage, luminescence; inhibition, % at 10 µM; 330,000 compounds, 1.2% hits; AID 2540; in the data active = inhibition above about 50%
Target sequence (Q96LD8 whole entry, looked up): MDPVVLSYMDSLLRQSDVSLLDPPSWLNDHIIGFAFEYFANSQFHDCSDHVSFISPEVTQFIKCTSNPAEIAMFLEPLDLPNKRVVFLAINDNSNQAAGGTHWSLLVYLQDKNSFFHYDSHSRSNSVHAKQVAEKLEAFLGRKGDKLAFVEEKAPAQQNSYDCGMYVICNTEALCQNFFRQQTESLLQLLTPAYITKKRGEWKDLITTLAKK
SENP8 block-2: inhibitors of human SENP8 protease; Q96LD8; recombinant SENP8, Nedd8 substrate fluorescence; inhibition, % at 20 µM; 360,000 compounds, 0.64% hits; AID 602440; in the data active = inhibition mostly above about 40%, no sharp cut-off; inactive = mostly below about 27%
SENP7 block: blocks the human protease SENP7. AID 434973. Q9BQF6. recombinant SENP7, Z-RLRGG-aminoluciferin luminescence, 40 min. inhibition, % at 5 µM. 330,000 compounds, 1.5% hits;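 active = inhibition above about 50% at the single test dose, limit read from the data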;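 also: plate controls were DMSO with enzyme for no effect and no enzyme buffer wells for full effect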
Apaf-1 inh: human Apaf-1 inhibition. O14727. reconstituted apoptosome caspase-3 activity, DEVD-Rh110 fluorescence. inhibition, % at 20 µM. 330,000 compounds, 0.71% hits; active = inhibition of at least 40% at 20 µM;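 also: plate controls were DMSO wells for no effect and DEVD-CHO caspase inhibitor wells for full effect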
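detection = Rh110 fluorescence intensity | test system = biochemical Apaf-1 apoptosome reconstitution | also added = cytochrome c and DEVD-Rh110 substrate | schedule = 30 min plus 50 min, RT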
SENP1 inh: SENP1 (human) catalytic domain inhibition; Q9P0U3; recombinant SENP1 catalytic domain, CyPet-SUMO1-YPet FRET cleavage; inhibition, % at 10 µM; 360,000 compounds, 0.21% hits;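 active = inhibition at least 30% at 10 µM, raw YFP signal under a set limit, fluorescence ratio 0.5 to 1.5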;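 also: 0% = enzyme with DMSO and 100% = no enzyme wells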
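Test system: recombinant human SENP1 catalytic domain, His6-tagged / Medium: pH 8 Tris buffer with EDTA, NaCl, BME, BSA, NP40, catalase / Also added: SUMO1 FRET substrate flanked by Cypet and Ypet, 25 nM / Times: 50 min reaction at room temperature / Signal: FRET, CFP and YFP emission / Control set: no-enzyme low control and enzyme-plus-DMSO high control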
SENP6 block: inhibitors of human SENP6 protease; 330,000 compounds, 1.8% hits; Q9GZR1; AID 2599; Recombinant SENP6 catalytic domain, aminoluciferin luminescence; inhibition, % at 10 µM;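 active = inhibition above about 50% at the single tested dose, limit read from the data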;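 also: plate controls were DMSO wells with enzyme for no effect and DMSO wells lacking enzyme for full effect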
SENP8 conf: confirmation of human SENP8 protease inhibitors. shares compounds with SENP7 block. Recombinant SENP8, Z-RLRGG-aminoluciferin luminescence, 60 min. inhibition, % at 12.5 µM. 6,200 compounds, 40% hits. AID 488912;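 active = mean inhibition across replicates above about 50%, limit read from the data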
SENP6 confirm: human SENP6 inhibition, confirmed; shares compounds with SENP7 block; recombinant SENP6, Z-RLRGG-aminoluciferin luminescence; inhibition, % at 12.5 µM; 6,200 compounds, 58% hits
SENP7 confirm: confirmation of human SENP7 protease inhibitors; shares compounds with SENP7 block; recombinant SENP7, Z-RLRGG-aminoluciferin luminescence, 40 min; inhibition, % at 12.5 µM; 6,200 compounds, 69% hits; AID 488917
Casp3 SENP sel: inhibits human caspase-3 in SENP selectivity test; purified caspase-3, Z-DEVD-aminoluciferin luminescence, 60 min; 6,200 compounds, 60% hits; inhibition, % at 12.5 µM; shares compounds with SENP7 block;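 active = mean inhibition above about 50%, limit read from the data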;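 also: plate controls were enzyme with DMSO for no effect and wells without caspase-3 for full effect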
Target sequence (P42574 28-227 limits assumed): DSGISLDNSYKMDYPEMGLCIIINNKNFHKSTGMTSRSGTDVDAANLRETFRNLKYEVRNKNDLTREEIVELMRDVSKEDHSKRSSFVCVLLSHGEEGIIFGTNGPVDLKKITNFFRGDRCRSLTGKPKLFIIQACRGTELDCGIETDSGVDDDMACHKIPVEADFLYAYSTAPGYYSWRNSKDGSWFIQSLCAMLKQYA
SENP luc ctr: luminescence interference (SENP counter-screen). shares compounds with SENP7 block. Pre-incubated SENP8/Z-RLRGG-aminoluciferin, luciferase luminescence interference. inhibition, % at 12.5 µM. 6,200 compounds, 39% hits. AID 488919;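 active = mean inhibition above about 50% when retested at one dose, limit read from the data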;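 also: plate controls were DMSO wells with completed reaction for no effect and substrate without enzyme for full effect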
Starred values were filed as active, the others as inactive; i = inactive; · = not tested or not shown.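 The calls were made as follows, unless noted: active = mean inhibition above about 50% in the one-dose retest (limit read from the data); inactive = the rest.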

SMILES	SENP8 block-1	SENP8 block-2	SENP7 block	Apaf-1 inh	SENP1 inh	SENP6 block	SENP8 conf	SENP6 confirm	SENP7 confirm	Casp3 SENP sel	SENP luc ctr
CCCCNC(=O)C1(C)CCN1C(=O)c1cc(OC)ccc1Br (centres undefined)	·	6	·	·	1	·	·	·	·	·	·
COc1ccccc1Cc1c(-c2ccccc2)nc2ccc(Br)cn12	·	-113	·	·	23	·	·	·	·	·	·
CN(C(=S)NC(=O)C1CCCC1)c1ccccc1	·	11	·	·	3	·	·	·	·	·	·
Cc1cc(N)n(-c2cc(C)c3ccccc3n2)n1	73*	9	81*	4	1	79*	-26	71*	93*	79*	70*
CCCCN(C)C(=O)c1cc2cc3ccc(OC)cc3nc2o1	65*	-287	76*	3	0	80*	72*	71*	92*	85*	24
O=C(O)c1ccc(/C=N/Nc2ccc(Cl)nn2)cc1	65*	17	76*	7	1	72*	19	26	20	81*	10
Cc1ccc(C(=O)NCC(=O)N2CCCCCC2)cc1	4	8	5	5	1	-16	·	·	·	·	·
CCOC(=O)C(C)(C)Sc1ncnc2nc[nH]c12	-1	11	4	-17	3	-10	·	·	·	·	·
O=C(CCc1ccccc1)NCc1ccc2c(c1)OCO2	1	1	-1	-7	3	24	·	·	·	·	·
O=C(/C=C/c1ccccc1)Nc1sc2c(c1C(=O)O)CCC2	69*	0	7	-20	3	-5	-5	74*	90*	73*	81*
O=C(/C=C/c1ccco1)Nc1sc2c(c1C(=O)O)CCC2	84*	9	44	3	3	92*	91*	90*	99*	94*	92*
CC(=O)CSc1nc2ccccc2o1	-11	26	-11	2	1	1	·	·	·	·	·
COc1ccccc1C(=O)NNC(=O)c1ccc2ccccc2c1O	·	i	·	·	4	·	·	·	·	·	·
CC1(C(=O)O)CCCN1C(=O)c1ccco1 (centres undefined)	·	18	·	·	0	·	·	·	·	·	·
Cc1ccccc1N=CC1=C(O)c2ccccc2C1=O	93*	40*	102*	-2	3	98*	94*	98*	102*	97*	54*
Cc1cccc(NC(=S)c2nc3ccccc3s2)c1	84*	26	90*	9	2	65*	62*	83*	90*	74*	26
COc1c2c(c(OC)c3c1c(=O)c1ccccc1n3C)OCO2	·	-168	·	·	-28	·	·	·	·	·	·
CC(=O)c1cnc2cc(-c3ccc(C)cc3)nn2c1C	45	-268	-1	6	-1	67*	50*	33	72*	66*	17
Fc1ccc(-c2nc3ccccc3[nH]2)cc1	64*	10	83*	-8	-1	83*	-7	64*	89*	84*	72*
O=C(CNC(=O)c1ccccc1Cl)N/N=C/c1ccc([N+](=O)[O-])s1	9	28	13	-3	-3	70*	18	37	1	2	-2
O=C(Nc1nccs1)c1ccc(Br)cc1	9	24	20	-12	1	41	·	·	·	·	·
CC1CCCN(C(=O)C2CC(=O)N(c3ccc(Cl)cc3)C2)C1 (centres undefined)	-1	17	6	12	1	0	·	·	·	·	·
COc1ccccc1NC(=O)c1ccc2c(c1)OCO2	38	4	51*	2	0	60*	51*	48	84*	79*	60*
COc1ccc(Cc2c(-c3cccc(Br)c3)nc3c(C)cc(Br)cn23)c(C)c1	·	-71	·	·	-1	·	·	·	·	·	·
O=C(O)c1ccc(/C=C/c2nc3ccccc3c(=O)[nH]2)cc1	95*	-97	100*	7	1	97*	97*	98*	102*	98*	56*
SMILES	SENP8 block-1	SENP8 block-2	SENP7 block	Apaf-1 inh	SENP1 inh	SENP6 block	SENP8 conf	SENP6 confirm	SENP7 confirm	Casp3 SENP sel	SENP luc ctr
Nc1nc2ccccc2n1/N=C/c1ccc(Br)cc1	67*	13	-1	15	0	76*	60*	63*	90*	49	10
COc1ccc(-c2cn3cc(C)ccc3n2)cc1Br	82*	-366	86*	7	0	91*	38	87*	99*	86*	26
Oc1ccc(-c2csc(Nc3ccccn3)n2)cc1O	61*	-11	37	7	-1	87*	78*	79*	92*	49	81*
c1ccc(CNc2nc(-c3ccccc3)nc3ccccc23)cc1	-10	-9	-6	15	2	3	·	·	·	·	·
NC(=O)c1ccccc1N/C=C/C(=O)c1cccs1	81*	i	76*	8	-60	92*	4	90*	98*	94*	88*
CCOC(=O)CNC(=O)CSc1ncnc2c1cnn2-c1ccc(Cl)cc1	5	-77	2	-1	-1	10	·	·	·	·	·
COc1cc(N/N=C/c2ccccc2O)ncn1	1	-19	71*	0	-13	74*	63*	63*	89*	75*	59*
Oc1ccc(/C=C/c2ccnc3ccccc23)cc1	40	-293	8	-9	16	61*	26	25	74*	28	-3
Clc1cccc(Cl)c1/C=C/c1nc2ccccc2[nH]1	89*	-280	93*	-5	-4	82*	94*	96*	101*	87*	76*
Brc1ccc(/C=N/Nc2ccc3ccccc3n2)cc1	62*	-104	59*	13	1	78*	-5	-7	18	26	1
CC(C)C[C@H]1CNC(=O)C(=O)N1C[C@@H]1CCCN1C[C@H](Cc1ccccc1)N1C[C@H](Cc2ccccc2)N(CC2CCCCC2)C(=O)C1=O	·	13	·	·	-2	·	·	·	·	·	·
Cc1cc(C(=O)N/N=C/c2c(C)nn(-c3ccccc3)c2C)c(C)o1	35	25	36	-9	0	50*	34	25	60*	55*	23
